Shown are actives, neighbours in structure and some others; about 3.3% of the full set was active somewhere.
Xi reactivation: activators of inactive X chromosome reactivation, primary screen, imaging, XiGFP fibroblasts, GFP high-content imaging, set 2 | XiGFP mouse fibroblasts, % GFP-positive cells imaging, 3 d; cells co-treated with 5-aza-dC sensitizer; scaled so ellipticine positive control = 100% | activation, % at 7.58 µM | 360,000 compounds, 0.055% hits | AID 743238, 2013;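 active = mean normalized replicate activation at least 10% and every replicate at or above 10%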
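System: XiGFP fibroblasts, SV40-immortalized. Medium: DMEM plus 5-aza-dC sensitizer. Doses: single point. Timing: 3 d treatment, 15 min room-temperature fixation. Control set: ellipticine 6 µM.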
Statin myotox sup: suppressors of statin myotoxicity in C2C12 myotubes, primary screen, cell-based, single point, plate reader | rescue of ATP level, % at 7.49 µM | C2C12 myotubes + simvastatin, ATP luminescence, 48 h; scaled: DMSO 0, geranylgeraniol control 100 | 330,000 compounds, 0.78% hits;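 active = mean ATP rescue above about 67%, or every replicate alone reaching that limit, limit read from the data, passing the limit was not always enough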;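 also: myotubes were challenged with 10 µM simvastatin during compound exposure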
FGF22 binding: binders of human FGF22 protein, primary screen, FGF22 synaptogenesis inhibitor project, biophysical, thermal shift, single point. recombinant FGF22 thermal shift, SYPRO orange fluorescence; percent of sucrose octasulfate shift, DMSO zero. activity (Tm shift, normalised), % at 9.99 µM. 340,000 compounds, 1.5% hits;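 active = mean Tm shift, scaled 0 neutral to 100 positive control, at about 1.3% or above, every replicate too, limit read from the data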
Target sequence (Q9HCT0 whole entry, looked up): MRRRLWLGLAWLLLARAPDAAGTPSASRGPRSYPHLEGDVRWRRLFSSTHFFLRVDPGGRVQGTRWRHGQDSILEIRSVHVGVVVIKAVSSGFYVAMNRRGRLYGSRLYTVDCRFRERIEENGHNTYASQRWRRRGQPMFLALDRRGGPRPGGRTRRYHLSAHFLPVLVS
E-selectin induc: E-selectin induction in HUVECs, primary screen, imaging, HUVEC, immunofluorescence imaging, single point; activation, % at 7.58 µM; normalized: neutral wells 0, TNF-alpha wells 100; P16581; 260,000 compounds, 0.37% hits;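 active = mean E-selectin-positive cell signal at least 10% of the positive control, reached in at least 60% of replicates, without over 20% cell loss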
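Read-out basis: % PE-positive cells; Test system: HUVEC primary endothelial cells; Technique: immunofluorescence imaging; Dosing: single-point compound dose.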
PglD DTNB: C. jejuni PglD acetyltransferase inhibitors, primary screen, biochemical, DTNB colorimetric, single point; UDP-N-acetylbacillosamine N-acetyltransferase PglD (Campylobacter jejuni); purified PglD enzyme, DTNB colorimetric CoA detection; inhibition, % at 12.5 µM; 360,000 compounds, 0.098% hits; AID 602405, 2012; in the data active = inhibition above about 16%, passing the limit was not always enough
DENV2 CPE rescue: inhibitors of DENV2 cytopathic effect, primary screen, cell-based, plate reader, single concentration; CPE inhibition, % at 9.99 µM; 350,000 compounds, 1.7% hits; AID 651640, 2012; DENV2-infected cells, cytopathic effect rescue; in the data active = CPE inhibition above about 20%, passing the limit was not always enough; tested in BHK-21 cells
A number is an active result; . = inactive; ? = inconclusive; / = not tested or not shown.

SMILES | Xi reactivation | Statin myotox sup | FGF22 binding | E-selectin induc | PglD DTNB | DENV2 CPE rescue
C[C@@H]1CN([C@@H](C)CO)C(=O)c2cc(C#CC(C)(C)O)cnc2O[C@H]1CN(C)Cc1cncnc1 | . | . | . | . | . | 64
COc1ccc(NC(=O)Nc2ccc3c(c2)C(=O)N([C@H](C)CO)C[C@@H](C)[C@@H](CN(C)C(=O)Nc2ccc4c(c2)OCO4)OCCCC[C@@H](C)O3)cc1 | . | / | . | . | . | .
CNC(=O)CSc1nnc(-c2ccc3c(c2)OCO3)n1C | . | / | 43.3 | . | / | .
OCc1c(Cl)nc2ccccn12 | . | / | 43 | / | / | .
Cc1ccccc1-c1ccc2c(c1)O[C@H](CN(C)C(=O)Nc1ccc(C(F)(F)F)cc1)[C@H](C)CN([C@@H](C)CO)S2(=O)=O | . | . | . | . | . | ?
COc1ccc(/C=N/NC(=O)c2ccc(COc3cccc4cccnc34)cc2)cc1OC | . | . | 43.3 | / | . | .
N#Cc1c(Nc2ccc(F)cc2)sc(C(=O)c2ccccc2)c1N | . | / | 43 | . | / | .
Cc1ccc(S(=O)(=O)N(C)C[C@H]2Oc3ccc(NC(=O)c4ccncc4)cc3C(=O)N([C@H](C)CO)C[C@H]2C)cc1 | . | . | . | . | . | 42
CCOc1ccccc1OCC(=O)NCCc1ccc(S(N)(=O)=O)cc1 | . | . | 43 | . | / | .
CC(=O)Nc1ccc(S(=O)(=O)Oc2cccc(/C=C3\SC(N)=NC3=O)c2)cc1 | . | / | 43 | / | / | .
Cc1nc(N)sc1-c1csc(N(C)c2ccc(O)cc2)n1 | / | 94 | . | / | . | /
O=C(C[C@H]1C[C@H]2c3cc(NC(=O)NC4CCCC4)ccc3O[C@H]2[C@@H](CO)O1)NCc1cccc(F)c1 | . | / | / | / | / | /
Cc1ccc(NC(=O)CSc2nnc(CN3CCOCC3)n2C)cc1C | . | . | / | / | / | /
CCOC(=O)C1CCCN(c2c(N3CCN(C)CC3)c(=O)c2=O)C1 (stereo not given) | . | . | . | . | . | .
CC(=O)N1CC2(C1)[C@@H](c1ccccc1)[C@@H](CO)N2CC1CCOCC1 | . | / | . | . | / | 21.8
O=C(CN1CCCCC1)Nc1ccc(S(=O)(=O)c2ccc(NC(=O)CN3CCCCC3)cc2)cc1 | . | . | 43.7 | . | . | .
O=C(OCC1OC(n2ccc(=O)[nH]c2=O)C2OC12)c1ccccc1 (stereo not given) | . | . | 43.0 | . | . | .
